Compound activity: PubChem BioAssay, several laboratories
Neddylation inh – blocks human cullin neddylation. actives 0.58% (n = 360,000). TR-FRET cullin neddylation, biochemical. calls only at 25 µM. AID 651699. P61081+Q13564; in the data active means inhibition above about 36%
KLK7 zymogen act – activates the human kallikrein-7 zymogen; P49862; purified proKLK7, EDANS-DABCYL substrate fluorescence; 100% is mature enzyme control, 0% vehicle; activation, % at 7 µM; actives 0.9% (n = 370,000); AID 652039;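 active means activation above the mean of all tested compounds plus 3 SD, computed per campaign excluding outliers beyond control limits, cut at about 13% in these data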
Target sequence (P49862 whole entry, looked up): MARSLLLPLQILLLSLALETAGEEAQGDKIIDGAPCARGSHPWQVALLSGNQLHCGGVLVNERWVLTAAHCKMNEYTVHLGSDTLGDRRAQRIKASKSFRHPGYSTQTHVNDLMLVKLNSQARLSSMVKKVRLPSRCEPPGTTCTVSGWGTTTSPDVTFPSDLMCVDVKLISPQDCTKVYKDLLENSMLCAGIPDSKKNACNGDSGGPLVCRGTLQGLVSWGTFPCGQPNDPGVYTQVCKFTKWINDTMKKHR
Tn7 DDE FP – DD(E)-Tn7 binding inhibition, primary FP screen; P02675; FP displacement of FITC-Tn7 peptide from fibrin DD(E); 0% = median of compound wells per plate; inhibition, % at 8.3 µM; actives 0.13% (n = 370,000);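 active means inhibition above the mean of compounds falling within the control limits plus 3 SD of them, cut at about 14% in these data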;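 further: 0% = plate median of compound wells and 100% = 10 µM Aha-Tn7 peptide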
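Also added: labelled Tn7 tracer, 0.1 µM; Assay system: human fibrin DD(E) protein; Amount: 2 µM fibrin DD(E); Schedule: 10 min compound pre-incubation, 3 h probe incubation at room temperature; Repeats: one replicate per compound; Read-out basis: percent inhibition; Measured by: fluorescence polarization of the labelled Tn7 tracer.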
MT1-MMP act inh – MT1-MMP (human) activation inhibition; actives 0.061% (n = 360,000); GFP/RFP ratio change, % at 20 µM; HT1080 RFP-PRO-GFP cells, GFP/RFP ratio fluorescence, overnight; percent of plate control window, DMSO zero; P50281;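 active means GFP/RFP ratio change of at least 30% with cell ATP level not reduced by more than half and red fluorescence within 50% of control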
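Test system: HT1080 RFP-PRO-GFP cells; Benchmarks: DMSO and RFP-L50D-GFP cell wells; Timing: cells overnight before dosing, compound overnight, 37 °C, 5% CO2; Compound: one 20 µM compound dose with 1% DMSO; Read-out: GFP/RFP fluorescence ratio.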
SKN-1 block – blocks SKN-1 activity in C. elegans; C. elegans VP596 Pgst-4::GFP/RFP ratio, acrylamide-induced, 24 h; inhibition, % at 21.8 µM; actives 0.49% (n = 360,000);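 active means interference check ratio from 0.5 to 1.5 plus GFP to RFP signal ratio inhibition reaching or exceeding a fixed threshold, cut at about 30% in these data, passing the limit was not always enough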
DDE Tn6 FP inh – disrupts Tn6 cyclic peptide binding to fibrin D-Dimer-E complex. actives 0.21% (n = 370,000). Fibrin DD(E) TRITC-Tn6 fluorescence polarization displacement. inhibition, % at 8.3 µM;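 active means inhibition above a per-campaign cutoff: mean of compounds within control limits plus 3 SD, cut at about 15% in these data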;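 further: 0% = median of all compound wells on the plate and 100% = blocking peptide control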
Neddyl conf – cullin neddylation inhibition, confirmation; calls only at 25 µM; TR-FRET cullin neddylation biochemical assay; AID 652217; actives 13% (n = 1,800); shares compounds with Neddylation inh; in the data active means inhibition above about 40%;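 further: neddylation substrate is the cullin 1 ring ligase complex with SKP2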
Starred values were filed as active, the others as inactive; i = inactive; / = not tested or not shown; + = active, no number. This is a sample that favours compounds with a hit; in the whole collection about 2.2% have one here.

SMILES	Neddylation inh	KLK7 zymogen act	Tn7 DDE FP	MT1-MMP act inh	SKN-1 block	DDE Tn6 FP inh	Neddyl conf
COC(=O)C1CCN(Cc2cn(-c3ccccc3)nc2-c2ccc3c(c2)OCO3)CC1	+	0	0	1	8	7	i
CC(=O)Nc1ccc(/C=N/NC(=O)c2cc(-c3ccco3)nc3ccccc23)cc1	i	-10	-4	2	11	-2	/
Cc1ccc2[nH]c3c(N4CCc5ccccc5C4)ncnc3c2c1	i	-1	0	8	-7	-10	/
CCC(=O)Nc1nnc(CSCc2ccccc2)s1	i	0	-3	0	3	-1	/
Cc1cccc(NC(=O)c2ccc3c(c2)C(=O)N(c2ccccc2C)C3=O)n1	i	0	7	-2	43*	0	/
Cc1[nH]n2c(=O)c3c(nc2c1-c1ccccc1)CCC3	i	-3	6	6	-28	6	/
Cc1c(C)c2cc(Cl)c(OCc3nn[nH]n3)cc2oc1=O	+	1	-4	0	-26	-1	i
O=C(CCN1C(=O)/C(=C\c2cccs2)SC1=S)Nc1ccc(C(=O)O)cc1	i	0	-5	-10	13	1	/
Cc1c(N(C)S(=O)(=O)c2cccc(C(=O)NCC3CCCO3)c2)c(=O)n(-c2ccccc2)n1C (stereo unspecified)	i	0	-5	-1	21	5	/
Clc1ccc(-c2nc3cnccn3c2Nc2ccc3c(c2)OCO3)cc1	+	5	-5	5	-13	2	i
CCCCn1c(=O)nc2n(-c3ccc(OC)cc3)c3ccccc3cc-2c1=O	i	1	8	3	3	2	/
O=C(CCNS(=O)(=O)c1ccc(Br)s1)N1CCCCC1	i	0	-1	1	18	1	/
COC(=O)c1[nH]c2cc(OC)ccc2c1NC(=O)c1ccc2c(c1)OCO2	+	-3	0	0	-8	-14	i
COc1ccc(NC(=O)c2oc3ccccc3c2NC(=O)c2ccc3c(c2)OCO3)cc1	+	-1	-5	-8	0	-4	i
CCC1CCCN1Cn1cnc2c([nH]c3ccccc32)c1=O (stereo unspecified)	+	2	-9	2	-14	2	i
CN(C)CCCNC(=O)CC1C[C@H](C(=O)N2CCCCC2)[C@@]2(CCc3ccccc3)c3[nH]c4ccccc4c3CCN2C1=O (stereo partly specified)	i	0	5	-4	5	5	/
O=C(NCc1cccs1)c1cccn2c(=O)c3sccc3nc12	+	2	0	-7	3	-2	i
COc1ccc(C=NNC(=O)c2ccccc2OCc2ccc(F)cc2)c(OC)c1	+	1	-1	0	3	-1	i
CCC1C(=O)n2nc(-c3ccccc3)cc2N=C1C (stereo unspecified)	+	-21	8	-15	16	2	i
COc1ccccc1NC(=S)NCc1ccccc1	i	0	2	-1	4	-4	/
O=C(Nc1ccc(Cl)c(Cl)c1)Oc1ccc(NC(=O)c2ccco2)cc1	i	0	19*	0	7	-1	/
COc1ccccc1N1CCN(C(=O)c2cc3c(s2)-c2ccccc2OC3)CC1	+	-5	0	1	0	-2	i
CCC1CCCCN1Cc1nc2ccccc2c(=O)n1CC(C)=O (stereo unspecified)	i	0	2	-4	-10	12	/
CCC(=O)N1CCC1(C)C(=O)Nc1cccc(Oc2ccccc2)c1 (stereo unspecified)	i	0	4	-3	-3	6	/
CC(=O)Nc1cccc(C(=O)NC(C)c2ccc(-n3ccnc3)cc2)c1 (stereo unspecified)	i	0	6	-1	-21	1	/
SMILES	Neddylation inh	KLK7 zymogen act	Tn7 DDE FP	MT1-MMP act inh	SKN-1 block	DDE Tn6 FP inh	Neddyl conf
O=C(CNC(=O)c1ccco1)N/N=C/c1cc(Br)ccc1O	+	-89	5	3	13	6	i
CCCCCc1cc(=O)oc2c(C(CCN3CCCCC3)c3ccc4c(c3)OCO4)c(OC)cc(OC)c12 (stereo unspecified)	i	0	-2	3	-2	-2	/
CCN(C(=O)COC(=O)c1cc([N+](=O)[O-])ccc1N1CCCCC1)C1CCS(=O)(=O)C1 (stereo unspecified)	i	0	0	2	-14	5	/
O=C(NNC(=O)C12CC3CC(CC(C3)C1)C2)c1ccco1	i	0	1	-1	-1	-3	/
CC(C)NC(=O)COc1ccccc1C#N	i	0	-6	0	-3	-6	/
c1coc(C2Nc3ccccc3C3OCCC23)c1 (stereo unspecified)	+	1	3	4	-3	-11	i
O=C(NCc1cccs1)c1cnc2ccccn2c1=O	i	/	/	6	2	/	/
CCN(CC)c1ccc(/C=N/NC(=O)C(O)c2ccccc2)cc1 (stereo unspecified)	+	1	1	-5	4	5	/
O=C(COc1cc(F)ccc1[N+](=O)[O-])N1N=C(c2cccs2)CC1c1ccco1 (stereo unspecified)	i	0	-1	2	5	3	/
CC(C)Sc1nnc(-c2ccc(S(=O)(=O)N3CCOCC3)cc2)n1C	+	-1	4	-2	-8	5	i
CN(C)c1ccc(NC2=C(Cl)C(=O)c3ccccc3C2=O)cc1	i	1	-1	-2	5	-1	/
CCOc1c(Br)cc(C2NC(=O)CCC2[N+](=O)[O-])cc1OC (stereo unspecified)	i	0	-1	3	2	-6	/
CCN(CC)CCOC(=O)c1cccc2c1-c1ccccc1C2O (stereo unspecified)	+	1	0	-1	-9	2	i
CCOc1cc(/C=C/c2nc3ccccc3s2)ccc1OCC(=O)N1CCOCC1	+	5	-9	-4	8	-7	/
COCCCNC(=O)CCC(=O)Nc1ccc2nc(N3CCOCC3)cc(C)c2c1	/	5	-3	5	-2	-4	/
Cc1cc(NC(=O)COC(=O)c2nccnc2N)n(-c2ccccc2)n1	+	-27	-5	6	-6	4	/
CCOC(=O)N1CCN(C(=O)c2cc3c(=O)n4cccc(C)c4nc3s2)CC1	/	2	-1	-2	3	-2	/
Fc1cc(Cl)cc2ccc(-c3ccccc3)nc12	i	0	-9	4	36*	-1	/
